Screening data as filed in PubChem BioAssay.
bIAP activator: intestinal alkaline phosphatase (bovine) activation; purified bovine IAP, CDP-star luminescence, 30 min; active compounds read high; fold of DMSO-control signal, blank-subtracted; activation factor at 20 µM; 0.17% of 200,000 active;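 active means activation factor of 2 or more at 20 µM, a signal rise over negative controls twice the positive control's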
bIAP inhibitor: blocks bovine intestinal alkaline phosphatase activity. 190,000 tested, under 10 active. purified bovine IAP, CDP-star luminescence, 30 min. AID 1019. inhibition, % at 20 µM;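 active means over 50% inhibition of intestinal alkaline phosphatase at 20 µM in the single-dose screen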
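Assay system – bovine IAP enzyme · Quantity – bovine IAP at 1/65,000,000 final dilution · Detection – CDP-star luminescence signal · Times – 30 min reaction at room temperature · Also added – CDP-star substrate at 30 µM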
mIAP activ: mouse IAP activation; muIAP, CDP-Star luminescence, 30 min; active compounds read high; 1 = vehicle-only enzyme signal, 0 = enzyme-free wells; activation factor at 10 µM; 0.24% of 330,000 active;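 active means activation factor of at least 2 at 20 µM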
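Assay system: mouse IAP enzyme / Compound: DMSO-dissolved test compounds / Timing: 30 min, room temperature / Measured by: luminescence from enzymatic CDP-Star hydrolysis / Control set: DMSO-only wells, enzyme-free buffer wells as negative control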
hIAP activ: human IAP activation; purified human IAP, CDP-Star luminescence, 30 min; active compounds read high; 1 = vehicle-only enzyme, 0 = enzyme-free background; 0.16% of 330,000 active; activation factor at 10 µM;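 active means activation factor of the enzyme at least 2-fold when tested at 20 µM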
Target sequence (P09923 whole entry, looked up): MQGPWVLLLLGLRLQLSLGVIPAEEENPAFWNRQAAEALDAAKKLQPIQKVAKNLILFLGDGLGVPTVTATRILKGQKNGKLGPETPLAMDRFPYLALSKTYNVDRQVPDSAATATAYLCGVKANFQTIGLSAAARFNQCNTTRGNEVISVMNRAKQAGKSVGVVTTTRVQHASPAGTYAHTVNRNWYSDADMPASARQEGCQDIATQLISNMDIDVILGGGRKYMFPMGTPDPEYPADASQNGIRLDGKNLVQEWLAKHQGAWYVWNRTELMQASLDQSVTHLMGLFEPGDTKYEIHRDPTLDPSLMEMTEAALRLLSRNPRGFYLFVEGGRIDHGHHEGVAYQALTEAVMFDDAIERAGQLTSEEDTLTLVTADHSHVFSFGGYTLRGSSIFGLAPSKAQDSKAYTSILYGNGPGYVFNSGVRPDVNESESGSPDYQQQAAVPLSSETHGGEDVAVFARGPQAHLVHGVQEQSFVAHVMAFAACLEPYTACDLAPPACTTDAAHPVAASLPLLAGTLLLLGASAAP
mIAP inh: blocks mouse intestinal alkaline phosphatase | purified mouse IAP, CDP-Star luminescence, 30 min | inhibition, % at 10 µM | 0.2% of 330,000 active;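 active means inhibition of at least 40% at 10 µM in the primary screen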
hIAP inh: human IAP inhibition; 0.12% of 330,000 active; P09923; inhibition, % at 10 µM; purified IAP, CDP-Star luminescence, 30 min;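 active means inhibition reaching a set limit with compound at 10 µM in the primary screen, cut at about 35% in these data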
mIAP inh confirm: mouse IAP inhibition confirmation | shares compounds with mIAP inh | purified mouse IAP, CDP-Star luminescence, 30 min | inhibition, % at 10 µM | 4.7% of 11,000 active | AID 434971;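 active means inhibition of at least 40% at 10 µM in either of the two replicates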
Of the large screens only hits and unclear results are named; the others gave an inactive call (follow-up assays come after a bar, where shown). An excerpt weighted towards active compounds, which were near 0.72% of everything screened.

COc1ccc(CN2C3CCCC2CC(NC(=O)Nc2cccc(C)c2)C3)cc1 (stereo unspecified)	mIAP activ 12 | mIAP inh confirm inactive
COc1ccccc1CNC(=O)CSc1ccc(-c2ccncc2)nn1	none
S=c1[nH]nc(-c2cc(-c3ccccc3)n[nH]2)n1/N=C/C=C/c1ccco1	mIAP inh 48 (no result: bIAP activator, bIAP inhibitor) | mIAP inh confirm 47
CCCCCC(=O)N/N=C/c1ccc([N+](=O)[O-])o1	none
CCn1c(SCC(=O)NC2CCCCC2)nnc1-c1ccco1	none (no result: bIAP activator, bIAP inhibitor)
O=C(Nc1nc2ccccc2s1)c1cnccn1	none
COc1ccccc1C(CC(=O)Nc1ccc(C)c(C)c1)c1ccc(OC(C)C)cc1 (stereo unspecified)	mIAP activ 2.1 | mIAP inh confirm inactive
CCOC(=O)CSc1ncnc2c(C(=O)OCC)c3n(c12)CCC3	none
Nc1c(C(=O)Nc2ccccc2F)sc2nc(-c3ccco3)ccc12	mIAP inh 48 | mIAP inh confirm 61
COc1cc(-c2nnc(SCc3cc(=O)oc4cc(O)c(O)cc34)o2)cc(OC)c1OC	mIAP inh 69 | mIAP inh confirm 73
Cc1ccc(NC(=O)NC2CCCc3ccccc32)cc1 (stereo unspecified)	none (no result: bIAP activator, bIAP inhibitor)
O=C(CSc1n[nH]c(-c2cccs2)n1)NCCc1ccccc1	none (no result: bIAP activator, bIAP inhibitor)
O=C(O)CCCN1C(=O)/C(=C/C=C/c2ccco2)SC1=S	mIAP inh 68 (no result: bIAP activator, bIAP inhibitor) | mIAP inh confirm 69
Cc1ccccc1-c1cc2nc(C)c(Cl)c(=O)n2[nH]1	none (no result: bIAP activator, bIAP inhibitor)
C#CCOCCOCCOCCNc1nc(N2CCN(C(=O)CCCCCCCCCCNC(=O)[C@H](CCCCN)n3cc(CCO)nn3)CC2)nc(N2CCN(C(=O)CCCCCCCCCCNC(=O)[C@H](CCCN=C(N)N)n3cc(C[C@@H](C)CC)nn3)CC2)n1	mIAP activ 2.6 (no result: bIAP activator, bIAP inhibitor) | mIAP inh confirm inactive
O=C(/C=C/c1ccc(O)c(O)c1)OC(Cc1ccc(O)c(O)c1)C(=O)O (stereo unspecified)	mIAP inh 77 (no result: bIAP activator, bIAP inhibitor) | mIAP inh confirm 78
COc1cccc(-c2nc(CS(=O)(=O)CC(=O)Nc3ccccc3C)c(C)o2)c1	none (no result: bIAP activator, bIAP inhibitor)
COC(=O)[C@@H]1C[C@@]2(O)[C@@H](O)[C@@H](O)[C@@H](O)C[C@H]2N1C/C=C/c1ccccc1	none (no result: bIAP activator, bIAP inhibitor)
O=C(O)CC(CCc1ccccc1)OC1OC(CO)C(O)C(O)C1O (stereo unspecified)	mIAP inh 76 (no result: bIAP activator, bIAP inhibitor) | mIAP inh confirm 80
O=C(CNC(=O)c1cccs1)Nc1ccc2c(c1)OCCO2	none (no result: bIAP activator, bIAP inhibitor)
CCCCCOc1ccc(C(=O)CCC(=O)NNC(=O)c2ccncc2)cc1	mIAP activ 2.8 (no result: bIAP activator, bIAP inhibitor) | mIAP inh confirm inactive
O=C(NCc1ccncc1)c1cn(-c2ccccc2)nc1-c1cccnc1	none
COc1cccc(NC(=O)CN(C)S(=O)(=O)c2ccc3c(c2)CCC(=O)N3)c1	none (no result: bIAP activator, bIAP inhibitor)
Cc1ccc(C)c(CN2CCC(CNC(=O)Nc3ccc(Cl)cc3)CC2)c1	mIAP activ 2.7 (no result: bIAP activator, bIAP inhibitor) | mIAP inh confirm inactive
COc1ccc(CN2CCC(Oc3ccc(C(=O)N4CCCC4)cc3)CC2)c(F)c1	none (no result: bIAP activator, bIAP inhibitor)
Cc1ccc(SCC(=O)NNC(=O)c2cncc(Br)c2)cc1	none (no result: bIAP activator, bIAP inhibitor)
Cn1cccc1/C=C1\SC(=S)N(NC(=O)c2ccccc2O)C1=O	none (no result: bIAP activator, bIAP inhibitor)
CCN(CC)S(=O)(=O)c1cc(NC(=O)CSCc2c(C)noc2C)ccc1C	none (no result: bIAP activator, bIAP inhibitor)
COc1cccc(CNC(=O)CCNS(=O)(=O)c2ccc3[nH]c(=O)oc3c2)c1	mIAP inh 49 (no result: bIAP activator, bIAP inhibitor) | mIAP inh confirm 77
O=C(N/N=C/c1ccc([N+](=O)[O-])o1)c1ccncc1	mIAP inh 43 (no result: bIAP activator, bIAP inhibitor) | mIAP inh confirm 48
O=Cc1cccc(OC(=O)/C=C/c2ccco2)c1	mIAP inh 49 (no result: bIAP activator, bIAP inhibitor) | mIAP inh confirm 57
O=C1CC(c2ccccc2)n2nc(NC(=O)c3ccccc3)nc2N1 (stereo unspecified)	none
O=C(CSc1nc(COc2ccccc2)nc2ccccc12)NC1CCCC1	none
CC(=O)Oc1cc(C(=O)OCC(=O)N2CCc3ccccc3C2)cc(OC(C)=O)c1OC(C)=O	mIAP inh 46 (no result: bIAP activator, bIAP inhibitor) | mIAP inh confirm 51
CN1C(=O)CSc2ccc(NC(=O)NCCC3=CCCCC3)cc21	mIAP activ 3.8 | mIAP inh confirm inactive
COc1ccc(CN2C3CCCC2CC(NC(=O)Nc2ccccc2)C3)cc1 (stereo unspecified)	mIAP activ 5.3 | mIAP inh confirm inactive
O=[N+]([O-])c1ccc(O)c(/C=N/n2cnc3ccccc32)c1	none
COc1ccc(Oc2nc(-c3cccnc3)nc3ccccc23)cc1	none (no result: bIAP activator, bIAP inhibitor)
C#CCOCCOCCOCCNc1nc(N2CCN(C(=O)CCCCCCCCCCNC(=O)[C@H](CCCN=C(N)N)n3cc(C[C@@H](C)CC)nn3)CC2)nc(N2CCN(C(=O)CCCCCCCCCCNC(=O)[C@@H]([C@H](C)CC)n3cc(CCCCCN)nn3)CC2)n1	mIAP activ 5.6 (no result: bIAP activator, bIAP inhibitor) | mIAP inh confirm inactive
COc1cccc(CN(C)C(=O)C2CCN(S(=O)(=O)c3cccs3)CC2)c1OC	none (no result: bIAP activator, bIAP inhibitor)
O=C(/C=C/c1ccco1)NC(=S)Nc1ccc(C(=O)O)cc1	mIAP inh 43 (no result: bIAP activator, bIAP inhibitor) | mIAP inh confirm 67
COc1ccc(CN2C3CCCC2CC(NC(=O)Nc2ccccc2C)C3)cc1 (stereo unspecified)	mIAP activ 3 | mIAP inh confirm inactive
S=C(NCc1ccccc1)NC1CCSc2ccccc21 (stereo unspecified)	mIAP activ 4.4 (no result: bIAP activator, bIAP inhibitor) | mIAP inh confirm inactive
O=C(N/N=C/c1ccc[nH]1)c1cccc(Br)c1	none
COc1ccc(NC(=O)CN(C)S(=O)(=O)c2ccc3[nH]c(=O)oc3c2)cc1	none (no result: bIAP activator, bIAP inhibitor)
CCOC(=O)C(C)Sc1nc2c(c(=O)[nH]c(=O)n2C)n1C/C=C(/C)Cl (stereo unspecified)	mIAP inh 68 | mIAP inh confirm 71
C#CCOCCOCCOCCNc1nc(N2CCN(C(=O)CCCCCCCCCCNC(=O)Cn3cc(C[C@@H](C)O)nn3)CC2)nc(N2CCN(C(=O)CCCCCCCCCCNC(=O)[C@@H](CCSC)n3cc(CCO)nn3)CC2)n1	mIAP activ 2.8 (no result: bIAP activator, bIAP inhibitor) | mIAP inh confirm inactive
Cc1cccc(NC(=S)NC2CCSc3ccccc32)c1 (stereo unspecified)	mIAP activ 4.3 (no result: bIAP activator, bIAP inhibitor) | mIAP inh confirm inactive
O=C(NN1C(=O)/C(=C\c2ccc(O)c([N+](=O)[O-])c2)SC1=S)c1ccccc1Cl	mIAP inh 44 (no result: bIAP activator, bIAP inhibitor) | mIAP inh confirm 49
COc1ccc(/C=N/NC(=O)c2cnccn2)cc1O	none
Cc1ccc(/C=c2\sc3nc(-c4ccco4)nn3c2=O)o1	mIAP inh 60 | mIAP inh confirm 81
CC(=O)c1ccc(S(=O)(=O)N2CCC(NC(=O)Nc3cccc(F)c3)CC2)cc1	none
CCC(C(=O)NCCC(C)C)n1ccc2cc(S(=O)(=O)N3CCCCC3)ccc21 (stereo unspecified)	mIAP activ 2.7 (no result: bIAP activator, bIAP inhibitor) | mIAP inh confirm inactive
Cc1nnc(SCC(=O)NCc2ccccc2)n1-c1ccccc1	none
COc1ccc(Cn2c(C)nnc2-c2cnn(C)c2N)cc1	none
CC(=O)Nc1ccc(S(=O)(=O)NC2(C(F)(F)F)NC(=O)N(Cc3ccccc3)C2=O)cc1 (stereo unspecified)	none (no result: bIAP activator, bIAP inhibitor)
CC[n+]1c(/C=C/N(C)c2ccccc2)oc2ccc(Cl)cc21	none
COC(=O)c1sc2nc(-c3ccco3)ccc2c1N	mIAP inh 52 | mIAP inh confirm 53
